Laboratory results reported in ChEMBL document CHEMBL4196006, “Aryl thiosemicarbazones for the treatment of trypanosomatidic infections” (Eur J Med Chem, 2018).
Calls of active or inactive are those of the source. No cut-off for these calls is given here.

Legend:
Trypanosoma brucei [1] = assay: Antitrypanosomal activity against Trypanosoma brucei Lister 427 bloodstream form assessed as parasite growth inhibition at 50 uM after 72 hrs by SYBR Green assay relative to control; format: functional; details: for inhibition of growth at 50 µM: Lister 427, 72 h, read-out: GI
Leishmania infantum = assay: Antileishmanial activity against Leishmania infantum amastigote form assessed as parasite growth inhibition at 50 uM after 72 hrs by steady-Glo reagent based assay relative to control; format: functional; details: read-out: GI
In short: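 Intramacrophage L. infantum amastigotes in THP-1-derived macrophages, tested at 50 μM or in dose-response. Plates held 72 h at 37 °C, 5% CO2. Medium was replaced by PBS, macrophages lysed, and parasites read by Steady-Glo luminescence. High-content imaging gave host cell number, infection ratio (infected/total cells) and parasites per infected cell. Values are means of at least two independent experiments.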

Trypanosoma cruzi [2] = assay: Antitrypanosomal activity against Trypanosoma cruzi amastigote form infected in human U2OS cells assessed as parasite growth inhibition at 50 uM after 72 hrs relative to control; format: functional; details: read-out: GI
In short: (§1)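 U2OS monolayers grown for 24 h, then infected with tissue-derived trypomastigotes of T. cruzi Y strain. Compounds were added 24 h after infection at 50 μM (single-point) or in dose-response, with 72 h exposure. Plates were fixed, stained and analysed by high-content imaging; activity was normalized to infected and non-infected controls. Means of at least two experiments; benznidazole as reference.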

Trypanosoma brucei [3] = assay: Antitrypanosomal activity against Trypanosoma brucei Lister 427 bloodstream form after 72 hrs by SYBR Green assay; format: functional, organism-based; details: Lister 427, 72 h
Trypanosoma brucei [4] = assay: Antitrypanosomal activity against Trypanosoma brucei Lister 427 bloodstream form at 10 uM after 72 hrs by resazurin dye-based assay relative to control; format: functional
Trypanosoma brucei [5] = assay: Potentiation of methotrexate-induced antitrypanosomal activity against Trypanosoma brucei Lister 427 bloodstream form at 10 uM after 72 hrs by resazurin dye-based assay relative to control; format: functional
CYP1A2 = molecular target: T1, CYP1A2 (Homo sapiens, UniProt P05177); assay: Inhibition of human microsomal CYP1A2 expressed in baculovirus infected BTI-TN-5B1-4 cells at 10 uM incubated for 30 mins by luciferase assay relative to control; format: ADME
T1 sequence (P05177 whole entry): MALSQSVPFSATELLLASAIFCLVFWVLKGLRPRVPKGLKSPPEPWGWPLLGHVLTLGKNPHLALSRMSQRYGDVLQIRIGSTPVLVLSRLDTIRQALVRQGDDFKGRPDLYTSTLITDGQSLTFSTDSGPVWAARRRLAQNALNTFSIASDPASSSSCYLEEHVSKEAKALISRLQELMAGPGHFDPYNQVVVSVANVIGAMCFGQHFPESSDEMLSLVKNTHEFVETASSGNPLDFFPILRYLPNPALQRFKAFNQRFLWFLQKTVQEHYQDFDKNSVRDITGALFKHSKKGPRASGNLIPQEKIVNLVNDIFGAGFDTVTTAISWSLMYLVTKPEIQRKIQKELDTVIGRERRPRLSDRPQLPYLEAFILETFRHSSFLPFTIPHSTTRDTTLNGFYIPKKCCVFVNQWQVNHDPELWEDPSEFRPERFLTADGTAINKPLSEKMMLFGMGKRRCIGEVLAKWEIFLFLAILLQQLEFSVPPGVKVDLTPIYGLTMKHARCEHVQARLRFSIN
In short: (§2)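 CYP1A2, 2C9, 2C19, 2D6 and 3A4 in microsomes from baculovirus-infected insect cells, each with a P450-Glo luminogenic substrate. Inhibition read as loss of light; single-point at 10 μM, triplicate.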

Trypanosoma brucei [6] = assay: Potentiation of methotrexate-induced antitrypanosomal activity against Trypanosoma brucei Lister 427 bloodstream form at 10 uM after 72 hrs by resazurin dye-based assay; format: functional
hERG (KCNH2) = hERG (KCNH2) (Homo sapiens, UniProt Q12809); assay: Inhibition of human ERG at 10 uM incubated for 2 hrs by fluorescence polarisation assay relative to control
CYP2C9 = CYP2C9 (Homo sapiens, UniProt P11712); assay: Inhibition of human microsomal CYP2C9 expressed in baculovirus infected BTI-TN-5B1-4 cells at 10 uM incubated for 30 mins by luciferase assay relative to control; format: ADME; in short: as §2
CYP2C19 = CYP2C19 (Homo sapiens, UniProt P33261); assay: Inhibition of human microsomal CYP2C19 expressed in baculovirus infected BTI-TN-5B1-4 cells at 10 uM incubated for 30 mins by luciferase assay relative to control; format: ADME; in short: as §2
CYP2D6 = CYP2D6 (Homo sapiens, UniProt P10635); assay: Inhibition of human microsomal CYP2D6 expressed in baculovirus infected BTI-TN-5B1-4 cells at 10 uM incubated for 30 mins by luciferase assay relative to control; format: ADME; in short: as §2
CYP3A4 = CYP3A4 (Homo sapiens, UniProt P08684); assay: Inhibition of human microsomal CYP3A4 expressed in baculovirus infected BTI-TN-5B1-4 cells at 10 uM incubated for 30 mins by luciferase assay relative to control; format: ADME; in short: as §2
Aurora kinase B = Aurora kinase B (Homo sapiens, UniProt Q96GD4); assay: Inhibition of recombinant full-length human aurora B kinase expressed in baculovirus system at 10 uM using MBP as substrate incubated for 45 mins by ADP-glo kinase assay; details: probe MBP
In short: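 Aurora B activity measured as ADP formation via coupled luciferase ADP-Glo luminescence; single-point at 10 μM, triplicate.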

[7] = Cytotoxicity against human 786-O cells assessed as inhibition of mitochondrial viability at 10 uM after 6 hrs by CMXRos staining based assay relative to control; format: cell-based, 786-0; details: read-out: INH
In short: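 Mitochondrial toxicity monitored by MitoTracker Red CMXRos uptake and high-content imaging; compound at 10 μM, triplicate.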

[8] = Cytotoxicity against human THP1 cells assessed as viable cells at 100 uM after 72 hrs by MTT assay relative to control; format: cell-based, THP-1; details: read-out: Activity
In short: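 THP-1-derived macrophages exposed to compounds for 72 h, tested at 100 μM or in dose-response; viability read by MTT colorimetric assay.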

[9] = Cytotoxicity against human U2OS cells assessed as viable cells at 50 uM after 72 hrs by MTT assay relative to control; format: cell-based; details: read-out: Activity
[10] = molecular target: T2, Pteridine reductase, putative (Trypanosoma brucei) (UniProt Q581W1); assay: Inhibition of Trypanosoma brucei PTR1 at 50 uM using H2B as substrate in presence of NADPH by photometric analysis relative to control
T2 sequence (whole entry): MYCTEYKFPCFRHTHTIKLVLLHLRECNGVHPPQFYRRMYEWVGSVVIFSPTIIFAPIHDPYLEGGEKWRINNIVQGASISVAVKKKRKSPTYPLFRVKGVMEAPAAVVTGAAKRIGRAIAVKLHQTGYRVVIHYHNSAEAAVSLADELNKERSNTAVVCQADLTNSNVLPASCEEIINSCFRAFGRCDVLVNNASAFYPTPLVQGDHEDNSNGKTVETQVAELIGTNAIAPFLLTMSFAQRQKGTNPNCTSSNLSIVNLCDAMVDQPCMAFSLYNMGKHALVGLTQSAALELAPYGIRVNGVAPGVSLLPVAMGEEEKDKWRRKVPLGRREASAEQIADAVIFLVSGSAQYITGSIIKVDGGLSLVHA

[11] = molecular target: T3, Pteridine reductase 1 (Leishmania major) (UniProt Q01782); assay: Inhibition of Leishmania major PTR1 at 50 uM using H2B as substrate in presence of NADPH by photometric analysis relative to control
T3 sequence (whole entry): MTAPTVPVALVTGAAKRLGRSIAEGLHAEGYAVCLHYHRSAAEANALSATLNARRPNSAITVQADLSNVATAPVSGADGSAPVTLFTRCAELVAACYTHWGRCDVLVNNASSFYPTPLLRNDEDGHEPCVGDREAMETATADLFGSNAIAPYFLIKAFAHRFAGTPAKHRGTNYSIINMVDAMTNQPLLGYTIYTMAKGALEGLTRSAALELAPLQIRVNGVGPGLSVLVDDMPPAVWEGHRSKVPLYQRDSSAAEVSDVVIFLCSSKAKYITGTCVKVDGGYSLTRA

[12] = Cytotoxicity against human A549 cells assessed as growth inhibition at 10 uM after 48 hrs by CellTiter-Glo assay relative to control; values are per cent of control; details: A549 cells
[13] = Cytotoxicity against human WI38 cells assessed as growth inhibition at 10 uM after 48 hrs by CellTiter-Glo assay relative to control; values are per cent of control; details: WI38 cells
Trypanosoma cruzi [14] = assay: Antitrypanosomal activity against Trypanosoma cruzi amastigote form infected in human U2OS cells assessed as parasite growth inhibition after 72 hrs; format: functional, organism-based; in short: as §1
[15] = Selectivity index, ratio of CC50 for human U2OS cells to EC50 for Trypanosoma cruzi amastigote form; format: toxicity; details: read-out: Ratio CC50/EC50
In short: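 Selectivity index = CC50 in the human host or cytotoxicity cell line divided by parasite EC50.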

[16] = Cytotoxicity against human U2OS cells assessed as decrease in viable cells after 72 hrs by cell number count in anti-T. cruzi high content imaging assay; details: U2OS cells

CYP3A4, sequence (P08684 whole entry): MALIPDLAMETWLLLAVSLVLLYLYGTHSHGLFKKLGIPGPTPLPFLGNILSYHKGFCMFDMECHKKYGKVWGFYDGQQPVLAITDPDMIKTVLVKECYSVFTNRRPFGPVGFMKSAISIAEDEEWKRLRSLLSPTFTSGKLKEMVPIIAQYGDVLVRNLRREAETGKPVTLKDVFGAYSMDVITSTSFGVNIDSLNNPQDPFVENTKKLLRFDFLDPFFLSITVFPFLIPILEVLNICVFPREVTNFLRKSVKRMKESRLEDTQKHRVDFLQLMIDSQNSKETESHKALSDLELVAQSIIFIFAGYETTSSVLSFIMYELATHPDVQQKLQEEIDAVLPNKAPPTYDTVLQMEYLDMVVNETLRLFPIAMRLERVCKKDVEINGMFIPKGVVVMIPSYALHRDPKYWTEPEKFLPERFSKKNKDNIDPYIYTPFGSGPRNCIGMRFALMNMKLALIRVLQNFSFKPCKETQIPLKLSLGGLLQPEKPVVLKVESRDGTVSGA
CYP2C19, sequence (P33261 whole entry): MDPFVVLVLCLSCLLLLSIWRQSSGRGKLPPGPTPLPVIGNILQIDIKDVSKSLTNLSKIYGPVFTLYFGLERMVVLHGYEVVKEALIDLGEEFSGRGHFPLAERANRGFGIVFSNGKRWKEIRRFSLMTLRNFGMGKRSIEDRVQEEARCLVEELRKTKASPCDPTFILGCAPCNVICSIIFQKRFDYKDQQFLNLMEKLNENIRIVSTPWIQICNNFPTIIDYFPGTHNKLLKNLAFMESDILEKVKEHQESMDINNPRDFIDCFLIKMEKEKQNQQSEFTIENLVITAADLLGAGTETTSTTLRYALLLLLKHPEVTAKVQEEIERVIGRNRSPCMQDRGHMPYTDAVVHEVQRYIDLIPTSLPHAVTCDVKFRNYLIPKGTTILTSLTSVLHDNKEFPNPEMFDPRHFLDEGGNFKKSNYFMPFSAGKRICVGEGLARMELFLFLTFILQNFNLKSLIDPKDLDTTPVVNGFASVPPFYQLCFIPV
CYP2D6, sequence (P10635 whole entry): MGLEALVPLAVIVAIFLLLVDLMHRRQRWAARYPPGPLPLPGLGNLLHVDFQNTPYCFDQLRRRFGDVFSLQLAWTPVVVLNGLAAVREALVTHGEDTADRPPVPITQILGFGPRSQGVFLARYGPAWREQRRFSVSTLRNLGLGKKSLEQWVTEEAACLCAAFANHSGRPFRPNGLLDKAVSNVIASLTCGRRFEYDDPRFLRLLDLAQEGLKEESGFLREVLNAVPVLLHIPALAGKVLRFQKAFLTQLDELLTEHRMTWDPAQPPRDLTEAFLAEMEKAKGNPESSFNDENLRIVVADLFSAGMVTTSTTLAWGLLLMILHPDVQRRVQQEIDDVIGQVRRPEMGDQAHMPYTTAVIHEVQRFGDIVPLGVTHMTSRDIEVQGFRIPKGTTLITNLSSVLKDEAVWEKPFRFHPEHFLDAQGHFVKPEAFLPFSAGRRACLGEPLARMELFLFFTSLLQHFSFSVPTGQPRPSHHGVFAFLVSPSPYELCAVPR
Aurora kinase B, sequence (Q96GD4 whole entry): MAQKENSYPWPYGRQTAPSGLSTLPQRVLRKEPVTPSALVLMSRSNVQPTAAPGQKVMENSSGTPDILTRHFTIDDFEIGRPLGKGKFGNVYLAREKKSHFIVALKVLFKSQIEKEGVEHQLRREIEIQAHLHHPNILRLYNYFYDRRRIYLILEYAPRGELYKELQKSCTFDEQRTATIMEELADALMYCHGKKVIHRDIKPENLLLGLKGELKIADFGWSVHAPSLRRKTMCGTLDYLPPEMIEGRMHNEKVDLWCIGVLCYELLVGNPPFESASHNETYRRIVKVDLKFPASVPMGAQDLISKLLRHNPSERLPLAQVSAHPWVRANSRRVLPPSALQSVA
hERG (KCNH2), sequence (Q12809 whole entry): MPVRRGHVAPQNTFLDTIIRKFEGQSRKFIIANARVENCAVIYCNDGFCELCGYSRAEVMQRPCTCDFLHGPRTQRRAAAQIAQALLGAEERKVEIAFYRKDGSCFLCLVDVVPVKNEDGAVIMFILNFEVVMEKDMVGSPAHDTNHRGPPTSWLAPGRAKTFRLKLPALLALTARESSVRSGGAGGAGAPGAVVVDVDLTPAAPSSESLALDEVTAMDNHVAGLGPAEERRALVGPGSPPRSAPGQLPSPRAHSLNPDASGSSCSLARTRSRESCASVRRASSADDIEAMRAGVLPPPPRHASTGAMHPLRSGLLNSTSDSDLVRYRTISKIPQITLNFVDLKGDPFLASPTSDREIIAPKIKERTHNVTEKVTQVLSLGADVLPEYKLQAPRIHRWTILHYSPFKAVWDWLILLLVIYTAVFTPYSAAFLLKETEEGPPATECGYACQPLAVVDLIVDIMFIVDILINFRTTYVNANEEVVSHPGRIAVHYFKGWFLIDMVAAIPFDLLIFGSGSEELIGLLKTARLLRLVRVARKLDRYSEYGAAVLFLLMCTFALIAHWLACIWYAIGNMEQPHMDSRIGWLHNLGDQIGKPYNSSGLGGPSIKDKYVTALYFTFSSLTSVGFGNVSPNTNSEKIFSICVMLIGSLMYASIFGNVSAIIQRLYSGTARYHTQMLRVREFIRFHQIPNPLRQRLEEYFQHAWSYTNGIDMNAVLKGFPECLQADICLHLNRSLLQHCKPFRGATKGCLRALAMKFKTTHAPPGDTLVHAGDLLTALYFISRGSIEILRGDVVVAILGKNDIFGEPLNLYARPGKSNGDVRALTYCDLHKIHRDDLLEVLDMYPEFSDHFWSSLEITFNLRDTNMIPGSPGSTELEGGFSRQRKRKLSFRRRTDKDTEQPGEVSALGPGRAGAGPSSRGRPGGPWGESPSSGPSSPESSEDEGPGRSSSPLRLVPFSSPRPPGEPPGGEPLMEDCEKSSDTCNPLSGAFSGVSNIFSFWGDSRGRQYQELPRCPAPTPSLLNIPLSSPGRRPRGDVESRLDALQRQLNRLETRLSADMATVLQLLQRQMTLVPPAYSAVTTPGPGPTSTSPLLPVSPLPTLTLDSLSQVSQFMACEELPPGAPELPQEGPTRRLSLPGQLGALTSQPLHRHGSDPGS
CYP2C9, sequence (P11712 whole entry): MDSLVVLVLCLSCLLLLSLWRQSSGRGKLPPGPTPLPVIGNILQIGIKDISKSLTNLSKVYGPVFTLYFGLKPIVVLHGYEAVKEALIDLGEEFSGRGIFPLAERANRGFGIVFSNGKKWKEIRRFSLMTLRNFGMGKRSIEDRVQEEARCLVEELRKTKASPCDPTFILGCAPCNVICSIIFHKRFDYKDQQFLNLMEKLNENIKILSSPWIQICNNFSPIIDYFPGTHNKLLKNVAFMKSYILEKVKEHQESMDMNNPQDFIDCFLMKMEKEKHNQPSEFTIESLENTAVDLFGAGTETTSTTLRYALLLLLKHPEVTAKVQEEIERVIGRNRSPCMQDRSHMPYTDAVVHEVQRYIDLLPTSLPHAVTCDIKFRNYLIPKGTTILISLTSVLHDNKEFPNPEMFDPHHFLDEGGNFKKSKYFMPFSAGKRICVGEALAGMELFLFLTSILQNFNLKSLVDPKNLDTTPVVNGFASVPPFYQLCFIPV

inhibition at 0.5 h, 10 µM (CYP1A2) [%]	inhibition at 0.5 h, 10 µM (CYP2C9) [%]	inhibition at 0.5 h, 10 µM (CYP2C19) [%]	inhibition at 0.5 h, 10 µM (CYP2D6) [%]	inhibition at 0.5 h, 10 µM (CYP3A4) [%]	inhibition at 0.75 h, 10 µM (Aurora kinase B) [%]	inhibition [10] [%]	inhibition [11] [%]	Compound	inhibition of growth at 50 µM (Trypanosoma brucei [1]) [%]	inhibition of growth at 50 µM (Leishmania infantum) [%]	inhibition of growth at 50 µM (Trypanosoma cruzi [2]) [%]	Activity (Trypanosoma brucei [4]) [%]	Activity (Trypanosoma brucei [5]) [%]	PF (Trypanosoma brucei [6])	inhibition at 2 h, 10 µM (hERG (KCNH2)) [%]	cytotoxicity at 6 h, 10 µM [7] [%]	viability at 72 h, 100 µM [8] [%]	viability at 72 h, 50 µM [9] [%]	cell growth (% of control) at 48 h, 10 µM [12] [%]	cell growth (% of control) at 48 h, 10 µM [13] [%]	also measured
25.2	3.32	-34.6	2.28	-13.5	0.46	11.2	12.2	NC(=S)N/N=C/c1ccc2ncccc2c1	84.2	36	53.8	3.83	91.17	3.25	-13.2	-6.48	63.7	72.5	145	143	EC50 (Trypanosoma brucei [3]): 34.4 µM
-0.31	-12.2	-43.2	-43.1	-12.2	-8.76	3.99	14.8	NC(=S)N/N=C/c1ccco1	–	26.9	93.6	3.33	24	0.87	-7.97	-4.4	92.9	112	124	106	growth inhibition (GI) (Trypanosoma brucei [1]): inactive; EC50 (Trypanosoma cruzi [14]): 1.87 µM; selectivity ratio [15]: > 1; CC50 at 72 h [16]: > 44 µM
100	14.6	-17.1	22.1	5.98	-4.29	3.09	4.9	NC(=S)N/N=C/c1csc2ccccc12	3.57	24.4	24.3	21	52.33	1.16	-5.27	12.6	44.9	152	101	95.3	–
